18 molecules from ChEMBL document CHEMBL3813688, “Synthesis, antitumor activity and mechanism of action of novel 1,3-thiazole derivatives containing hydrazide-hydrazone and carboxamide moiety” (Bioorg Med Chem Lett, 2016) can be followed below.

Data set [1] concerns MCF7. Briefly: Cytotoxicity against human MCF7 cells assessed as cell growth inhibition after 72 hrs by MTT assay. It is filed as functional, cell-based. Particulars: MCF7, 72 h. A digest of the protocol:
(§1)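 MTT growth assay in human cancer lines (MCF-7, HepG2, BGC-823, HeLa, A549), 72 h after treatment; 5-fluorouracil as reference. IC50 (μg/mL) taken as concentration giving 50% growth inhibition versus untreated control.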

Data set [2] concerns HeLa. Briefly: Cytotoxicity against human HeLa cells assessed as cell growth inhibition after 72 hrs by MTT assay. It counts as functional, cell-based. A digest of the protocol: as §1
The subject of data set [3] is HepG2. As to the kind of experiment: Cytotoxicity against human HepG2 cells assessed as cell growth inhibition after 72 hrs by MTT assay. Particulars: HepG2, 72 h. It counts as functional, cell-based. Summed up: as §1
Data set [4] can be described thus: Cytotoxicity against human BCG823 cells assessed as cell growth inhibition after 72 hrs by MTT assay. It counts as functional, cell-based. Particulars: BCG823, 72 h. A digest of the protocol:
as §1

Data set [5] concerns A549. Briefly: Cytotoxicity against human A549 cells assessed as cell growth inhibition after 72 hrs by MTT assay. Particulars: A549, 72 h. It is filed as functional, cell-based. A digest of the protocol:
as §1

Data set [6] deals with MCF7. Briefly: Cytotoxicity against human MCF7 cells assessed as cell growth inhibition at 20 ug/ml after 72 hrs by MTT assay. It counts as functional. The following applies: MCF7, 72 h, read-out: GI.
Data set [7] concerns HeLa. As to the kind of experiment: Cytotoxicity against human HeLa cells assessed as cell growth inhibition at 20 ug/ml after 72 hrs by MTT assay. It counts as functional. The following applies: read-out: GI.
Data set [8] relates to HepG2. As to the kind of experiment: Cytotoxicity against human HepG2 cells assessed as cell growth inhibition at 20 ug/ml after 72 hrs by MTT assay. It is filed as functional. The following applies: HepG2, 72 h, read-out: GI.
Data set [9] in a line: Cytotoxicity against human BCG823 cells assessed as cell growth inhibition at 20 ug/ml after 72 hrs by MTT assay. It counts as functional. The following applies: BCG823, 72 h, read-out: GI.
Data set [10] relates to A549. As to the kind of experiment: Cytotoxicity against human A549 cells assessed as cell growth inhibition at 20 ug/ml after 72 hrs by MTT assay. It counts as functional. The following applies: A549, 72 h, read-out: GI.
Data set [11] has as its system MCF-7, HepG2, BGC-823, HeLa, A549 cancer cell lines (Homo sapiens). As to the kind of experiment: Cytotoxicity against human MCF-7, HepG2, BGC-823, HeLa and A549 cells assessed as cell growth inhibition at 20 ug/ml after 72 hrs by MTT assay. Particulars: read-out: GI.
Data set [12] is described as follows: Cytotoxicity against human HL7702 cells assessed as cell growth inhibition after 72 hrs by MTT assay. It counts as cell-based. Particulars: L02, 72 h.

Converted amounts (≈) assume the structure as drawn.

As to `CNc1nc(C(F)(F)F)c(C(=O)N/N=C/c2cc(C(F)(F)F)cc(C(F)(F)F)c2)s1`, the IC50 (with MCF7 [1]; with HeLa [2]; with HepG2 [3]; in data set [4]; in the data set with A549 [5]) was more than 100 µg/mL in each case. Further, the inhibition of growth at 20 µg/mL (in the data set on MCF7 [6]; in the data set with HeLa [7]; in the data set on HepG2 [8]; in data set [9]; in the data set on A549 [10]) was less than 30% each time. Moreover, in data set [11], the inhibition at 72 h, 20 ug/ml was less than 30%.

Regarding `CNc1nc(C)c(C(=O)N/N=C/c2ccc(C(F)(F)F)cc2)s1`, the IC50 (in the data set on MCF7 [1]; with HeLa [2]; in the data set on HepG2 [3]; in data set [4]; in the data set on A549 [5]) was more than 100 µg/mL each time. For the same molecule, the inhibition of growth at 20 µg/mL (in the data set with MCF7 [6]; in the data set on HeLa [7]; in the data set with HepG2 [8]; in [9]; with A549 [10]) was less than 30% throughout. For the same molecule, in data set [11], the inhibition at 72 h, 20 ug/ml was less than 30%.

`CNc1nc(C)c(C(=O)N/N=C/c2cc(C(F)(F)F)cc(C(F)(F)F)c2)s1`: the IC50 (in the data set with MCF7 [1]; with HeLa [2]; in the data set on HepG2 [3]; in [4]; in the data set with A549 [5]) was more than 100 µg/mL in each case. The inhibition of growth at 20 µg/mL (in the data set on MCF7 [6]; in the data set on HeLa [7]; in the data set with HepG2 [8]; in data set [9]; in the data set on A549 [10]) was less than 30% in each case. Moreover, the inhibition at 72 h, 20 ug/ml in data set [11] was less than 30%.

With `CN(C(=O)NC(=O)c1ccc(F)c(F)c1)c1nc(C(F)(F)F)c(C(=O)N/N=C/c2ccc(C(F)(F)F)cc2)s1`, the IC50 amounted to 5.93 µg/mL (≈ 10.2 µM) in the data set with MCF7 [1]; 5.1 µg/mL (≈ 8.8 µM) in the data set with HeLa [2]; 6.26 µg/mL (≈ 10.8 µM) in the data set on HepG2 [3]; 3.85 µg/mL (≈ 6.64 µM) in [4]; 6.07 µg/mL (≈ 10.5 µM) in the data set on A549 [5]; 13.2 µg/mL (≈ 22.9 µM) in data set [12].

For `CNc1nc(C)c(C(=O)N/N=C/c2ccccc2C(F)(F)F)s1`, the IC50 (in the data set with MCF7 [1]; in the data set with HeLa [2]; with HepG2 [3]; in data set [4]; with A549 [5]) was more than 100 µg/mL each time. The inhibition of growth at 20 µg/mL (with MCF7 [6]; with HeLa [7]; in the data set with HepG2 [8]; in data set [9]; in the data set with A549 [10]) was less than 30% each time. The inhibition at 72 h, 20 ug/ml in data set [11] is less than 30%.

Take `O=c1[nH]cc(F)c(=O)[nH]1` [FLUOROURACIL]: the IC50 in the data set on MCF7 [1] came to 10.8 µg/mL (≈ 83 µM); with HeLa [2], 10.7 µg/mL (≈ 82.4 µM); in data set [4], 10.9 µg/mL (≈ 83.7 µM); with A549 [5] it was 10.5 µg/mL (≈ 80.7 µM); in data set [12], 14.5 µg/mL (≈ 112 µM).

Regarding `CNc1nc(C(F)(F)F)c(C(=O)N/N=C/c2ccccc2C(F)(F)F)s1`, the IC50 (with MCF7 [1]; in the data set with HeLa [2]; with HepG2 [3]; in data set [4]; in the data set on A549 [5]) was more than 100 µg/mL throughout. The inhibition of growth at 20 µg/mL (in the data set on MCF7 [6]; in the data set on HeLa [7]; in the data set on HepG2 [8]; in data set [9]; in the data set on A549 [10]) was less than 30% throughout. The inhibition at 72 h, 20 ug/ml in data set [11] is less than 30%.

In the case of `CN(C(=O)NC(=O)c1ccc(F)c(F)c1)c1nc(C(F)(F)F)c(C(=O)N/N=C/c2cc(C(F)(F)F)cc(C(F)(F)F)c2)s1`, the IC50 in the data set with MCF7 [1] stood at 2.61 µg/mL (≈ 4.03 µM); in the data set with HeLa [2], 4.45 µg/mL (≈ 6.87 µM); in the data set with HepG2 [3], 5.47 µg/mL (≈ 8.45 µM); in [4], 3.51 µg/mL (≈ 5.42 µM); with A549 [5], 5.47 µg/mL (≈ 8.45 µM); in data set [12] it was 20.1 µg/mL (≈ 31 µM).

`CCOC(=O)c1sc(NC)nc1C`: the inhibition of growth at 20 µg/mL (in the data set on MCF7 [6]; with HeLa [7]; in the data set on HepG2 [8]; in data set [9]; in the data set on A549 [10]) was less than 10% in each case. The inhibition at 72 h, 20 ug/ml in data set [11] was less than 10%.

For `CN(C(=O)NC(=O)c1ccc(F)c(F)c1)c1nc(C(F)(F)F)c(C(=O)N/N=C/c2cccc(C(F)(F)F)c2)s1`, the IC50 in the data set on MCF7 [1] amounted to 4.15 µg/mL (≈ 7.16 µM); in the data set on HeLa [2], 4.21 µg/mL (≈ 7.27 µM); with HepG2 [3], 5.6 µg/mL (≈ 9.66 µM); in [4], 4.46 µg/mL (≈ 7.7 µM); in the data set on A549 [5], 6.52 µg/mL (≈ 11.3 µM); in [12], 23.5 µg/mL (≈ 40.5 µM).

For the molecule `CN(C(=O)NC(=O)c1ccc(C(F)(F)F)cc1)c1nc(C(F)(F)F)c(C(=O)N/N=C/c2cccc(C(F)(F)F)c2)s1`, the IC50 turned out to be 8.95 µg/mL (≈ 14.6 µM) in the data set with MCF7 [1]; 6.2 µg/mL (≈ 10.1 µM) in the data set on HeLa [2]; 7.95 µg/mL (≈ 13 µM) in the data set with HepG2 [3]; 1.84 µg/mL (≈ 3.01 µM) in data set [4]; 6.66 µg/mL (≈ 10.9 µM) in the data set on A549 [5]; 18 µg/mL (≈ 29.4 µM) in data set [12].

`CCOC(=O)c1sc(NC)nc1C(F)(F)F`: the inhibition of growth at 20 µg/mL (with MCF7 [6]; in the data set on HeLa [7]; with HepG2 [8]; in data set [9]; with A549 [10]) was less than 10% in each case. Further, in data set [11], the inhibition at 72 h, 20 ug/ml is less than 10%.

As for `CNc1nc(C(F)(F)F)c(C(=O)N/N=C/c2ccc(C(F)(F)F)cc2)s1`, the IC50 (in the data set on MCF7 [1]; in the data set on HeLa [2]; in the data set on HepG2 [3]; in [4]; with A549 [5]) was more than 100 µg/mL throughout. In addition, the inhibition of growth at 20 µg/mL (in the data set with MCF7 [6]; in the data set on HeLa [7]; in the data set with HepG2 [8]; in [9]; with A549 [10]) was less than 30% in each case. For the same molecule, the inhibition at 72 h, 20 ug/ml in data set [11] is less than 30%.

For the molecule `CNc1nc(C)c(C(=O)N/N=C/c2cccc(C(F)(F)F)c2)s1`, the IC50 (in the data set on MCF7 [1]; in the data set on HeLa [2]; in the data set on HepG2 [3]; in [4]; with A549 [5]) was more than 100 µg/mL each time. The inhibition of growth at 20 µg/mL (in the data set with MCF7 [6]; in the data set on HeLa [7]; in the data set with HepG2 [8]; in [9]; in the data set on A549 [10]) was less than 30% each time. The inhibition at 72 h, 20 ug/ml in [11] was less than 30%.

On to `CNc1nc(C(F)(F)F)c(C(=O)N/N=C/c2cccc(C(F)(F)F)c2)s1`, for which the IC50 (with MCF7 [1]; in the data set with HeLa [2]; in the data set on HepG2 [3]; in data set [4]; with A549 [5]) was more than 100 µg/mL in each case. The inhibition of growth at 20 µg/mL (in the data set with MCF7 [6]; in the data set on HeLa [7]; with HepG2 [8]; in data set [9]; with A549 [10]) was less than 30% each time. For the same molecule, the inhibition at 72 h, 20 ug/ml in [11] was less than 30%.

Take `CN(C(=O)NC(=O)c1cccc(C(F)(F)F)c1)c1nc(C(F)(F)F)c(C(=O)N/N=C/c2cc(C(F)(F)F)cc(C(F)(F)F)c2)s1`: the IC50 in the data set on MCF7 [1] worked out at 6.08 µg/mL (≈ 8.95 µM); in the data set on HeLa [2] it was 5.34 µg/mL (≈ 7.86 µM); in the data set with HepG2 [3], 5.38 µg/mL (≈ 7.92 µM); in [4] it was 5.23 µg/mL (≈ 7.7 µM); in the data set with A549 [5], 8.2 µg/mL (≈ 12.1 µM).

With `CN(C(=O)NC(=O)c1ccccc1F)c1nc(C(F)(F)F)c(C(=O)N/N=C/c2ccc(C(F)(F)F)cc2)s1`, the IC50 in the data set with MCF7 [1] is 4.98 µg/mL (≈ 8.87 µM); with HeLa [2], 3.97 µg/mL (≈ 7.07 µM); in the data set with HepG2 [3], 4.56 µg/mL (≈ 8.12 µM); in data set [4], 3.87 µg/mL (≈ 6.89 µM); with A549 [5], 5.68 µg/mL (≈ 10.1 µM).

Turning to `CN(C(=O)NC(=O)c1ccccc1F)c1nc(C(F)(F)F)c(C(=O)N/N=C/c2ccccc2C(F)(F)F)s1`, the IC50 with MCF7 [1] is 12.2 µg/mL (≈ 21.8 µM); in the data set on HeLa [2], 10.1 µg/mL (≈ 18 µM); in the data set on HepG2 [3], 5.39 µg/mL (≈ 9.6 µM); in data set [4] it was 4.67 µg/mL (≈ 8.32 µM); in the data set on A549 [5], 6.32 µg/mL (≈ 11.3 µM).
